SIAE inh – human SIAE inhibition, primary screen. AID 1053197. Q9HAT2. hit rate 0.69% among 370,000. SIAE FP-Rh probe binding, fluorescence polarization. inhibition, % at 9.66 µM;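 active = inhibition above a cutoff: mean of compounds within the control limits plus 3 SD of those, cut at about 17% in these data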;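 note: 0% = plate median of compound wells and 100% = probe without SIAE protein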
Target sequence (Q9HAT2 whole entry, looked up): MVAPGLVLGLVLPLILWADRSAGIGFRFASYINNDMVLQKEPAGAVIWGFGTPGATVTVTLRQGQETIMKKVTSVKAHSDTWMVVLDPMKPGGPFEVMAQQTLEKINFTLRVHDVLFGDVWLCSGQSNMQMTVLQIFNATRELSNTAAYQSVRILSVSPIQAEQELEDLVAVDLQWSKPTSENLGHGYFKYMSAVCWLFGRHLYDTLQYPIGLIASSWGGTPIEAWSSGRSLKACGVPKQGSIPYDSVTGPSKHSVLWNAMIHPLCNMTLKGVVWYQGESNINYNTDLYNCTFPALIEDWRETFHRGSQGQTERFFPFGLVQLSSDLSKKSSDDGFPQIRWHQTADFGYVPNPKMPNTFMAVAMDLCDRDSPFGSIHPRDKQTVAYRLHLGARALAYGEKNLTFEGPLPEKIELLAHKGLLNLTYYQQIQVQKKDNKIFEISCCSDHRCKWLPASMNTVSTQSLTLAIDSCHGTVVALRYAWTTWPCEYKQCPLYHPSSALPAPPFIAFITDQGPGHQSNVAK
PRMT1 inh – blocks human protein arginine methyltransferase 1. Q99873. recombinant PRMT1, activity-based probe fluorescence polarization. inhibition, % at 2.79 µM. hit rate 1.3% among 370,000. AID 652257;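 active = inhibition above about 21% made by adding two undisclosed values, limit read from the data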
PAD4 inh – inhibitors of human PAD4; hit rate 0.41% among 330,000; recombinant PAD4, RCA probe fluorescence polarization; Q9UM07; inhibition, % at 6.36 µM;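 active = percent inhibition above a cutoff equal to the mean of all tested compounds plus 3 SD, cut at about 15% in these data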;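 note: 0% = PAD4 with RCA probe and DMSO and 100% = probe without PAD4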
TCR CD3 inh – human TCR-CD3 binding inhibition; AID 651800; TAMRA-labeled TCR probe fluorescence, biochemical; hit rate 0.37% among 360,000; inhibition, % at 9.4 µM; in the data active = inhibition above about 19%;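 note: recombinant mutant TCR 2C K166C tagged with TAMRA read by polarization; 0% = receptor in buffer alone and 100% = receptor with positive control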
HTRA1 inh – blocks human HTRA1 serine peptidase | hit rate 0.5% among 340,000 | inhibition, % at 5.96 µM | Q92743 | recombinant HTRA1, FP-rhodamine activity-based probe, fluorescence polarization | AID 504803; in the data active = inhibition above about 36%;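 note: 0% = enzyme with DMSO and 100% = wells lacking enzyme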
ABHD4 inh – inhibitors of mouse ABHD4. Q8VD66. purified mABHD4, FP-Rh probe fluorescence polarization. inhibition, % at 8.92 µM. hit rate 0.54% among 370,000. AID 720543;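 active = inhibition exceeding the mean over every tested compound plus 3 SD, cut at about 30% in these data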;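 note: 0% = plate median of compound wells and 100% = S159A mutant with DMSO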
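Material: mouse ABHD4 enzyme, wild type; Benchmarks: S159A mutant high control, sample median low control; Buffer or medium: HEPES pH 7.0, NaCl, Pluronic buffer; Signal: fluorescence polarization; Read-out: percent inhibition of probe binding, normalized to plate controls; Timing: pre-incubation 45 min, probe exposure 60 min, at 25 °C; Dosing: 8.92 µM, single dose.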
SIAE inh conf – human SIAE inhibition, confirmation. shares compounds with SIAE inh. SIAE FP-Rh activity-based probe, fluorescence polarization. inhibition, % at 9.66 µM. hit rate 13% among 2,300. AID 1117263;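 active = mean inhibition of the replicates above the hit cutoff set in the primary screen, cut at about 17% in these data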;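 note: 0% = SIAE with DMSO and probe and 100% = probe without SIAE; inhibitors lower polarization as more probe stays unbound to SIAE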
Numbers without * were called inactive; / = no result given. Shown are actives, neighbours in structure and some others; about 2.9% of the full set was active somewhere.

SMILES | SIAE inh | PRMT1 inh | PAD4 inh | TCR CD3 inh | HTRA1 inh | ABHD4 inh | SIAE inh conf
O=c1c2cn[nH]c2[nH]c(=S)n1-c1cccc2ccccc12 | 23* | 9 | 0 | 9 | -6 | 0 | 3
O=C(c1ccc(N2C(=O)CCC2=O)cc1)N1CCCSC1=Nc1ccccc1 | 29* | -3 | / | 5 | -5 | 6 | 5
Cc1cccc(-n2c(O)c(C=Nc3ccc(O)cc3)c3ccccc3c2=O)n1 | 6 | 4 | -1 | 2 | -1 | 7 | /
O=S(=O)(c1ccc(Cl)c(NC(=S)N/N=C/c2ccc(O)cc2)c1)N1CCOCC1 | 18* | -1 | -1 | -1 | -19 | 2 | 5
COC(=O)C1CN(Cc2ccc(C)cc2)CCS(=O)(=O)N1Cc1cn(Cc2ccc(F)cc2)nn1 (centres undefined) | 60* | -2 | / | / | / | -2 | -3
CCN1C(=O)CC(Sc2ccccc2C(=O)O)C1=O (centres undefined) | 5 | -1 | 3 | -5 | -4 | 2 | /
Nc1nc2c(ncn2[C@@H]2O[C@H](C(=O)N[C@@H](Cc3ccccc3)C(=O)NCC3CCCCC3)[C@@H](O)[C@H]2O)c(=O)[nH]1 | -8 | -1 | / | 7 | / | -1 | /
CCOC(=O)C1=C(C(=O)OCC)C2N(Cc3ccc(Br)cc3)c3ccccc3[C@@]23C[C@@H](C(=O)OC)N(S(=O)(=O)c2ccc(F)cc2)C3=N1 (some centres undefined) | -3 | 2 | / | 1 | / | -2 | /
COc1ccc(C2CC(C)(c3ccc(OC)cc3)Nc3ccccc3N2)cc1 (centres undefined) | 17* | -4 | 1 | -9 | -4 | -3 | 2
O=C(CNc1cccc2ccccc12)N/N=C/c1ccc[nH]1 | 3 | 2 | 4 | 1 | 28 | 29 | /
C/C(=N\NC(=O)Cc1csc(N2CCOCC2)n1)c1ccccc1 | 21* | 3 | -5 | -12 | -2 | 2 | -1
CCN(CC)S(=O)(=O)c1cccc(C(=O)OC2CC(C)OC2=O)c1 (centres undefined) | 17* | 3 | 1 | 3 | 1 | -3 | -2
Cc1sc(NC(=O)CSc2ncn(-c3ccccc3)n2)nc1-c1ccccc1 | -27 | 4 | 2 | -1 | -23 | -20 | /
CCCOc1nccc2c1n(C)c(=O)n2C | 0 | -2 | / | / | / | 3 | /
CCn1c(=O)n(CC(=O)N2CCOCC2)c(=O)c2ccccc21 | 6 | -3 | / | / | / | 4 | /
CCOc1cc(N2CCOCC2)c(OCC)cc1NC(=O)c1ccc(NC(C)=O)cc1 | 23* | -1 | -1 | -2 | 2 | 2 | 3
COc1ccc(NC(=O)CSc2nc3c(c(=O)n2C)SCC3)cc1OC | 1 | -1 | -2 | -4 | 3 | -3 | /
C/C(=N\Nc1nc2ccccc2[nH]1)c1ccc2c(c1)OCCO2 | 20* | -2 | 4 | 4 | 14 | 22 | 13
CCN(CC)C(=O)c1cn(-c2cccc(OC)c2)c(=O)c2ccccc12 | 21* | 0 | -1 | 2 | 7 | 0 | -3
COc1ccc(/C=C/C(=O)NCC2COc3ccccc3O2)cc1OC (centres undefined) | -7 | -1 | 1 | 2 | -5 | -5 | /
CCCn1cnc2cc(NCc3cccc(OC)c3O)ccc21 | 25* | -2 | -2 | 4 | 12 | 9 | 5
OC(c1ccc(CN2CCCCC2)cc1)c1ncc(-c2ccccc2)[nH]1 (centres undefined) | 24* | -1 | / | -7 | / | 1 | -1
O=C(N/N=C/c1ccoc1)c1cc(Br)ccc1O | 19* | -1 | -25 | 17 | 10 | 7 | 8
CCCC(=O)OCCNc1cc(SCc2ccco2)c2nonc2c1[N+](=O)[O-] | 12 | 14 | 4 | 10 | 32 | 20 | /
COc1ccc2c(c1)CC=C1C2CCC2(C)C(=O)C(=NO)CC12 (centres undefined) | 19* | -3 | / | 6 | -8 | -13 | 22*
SMILES | SIAE inh | PRMT1 inh | PAD4 inh | TCR CD3 inh | HTRA1 inh | ABHD4 inh | SIAE inh conf
O=C(Cc1cn(Cc2ccccc2)c2ccccc12)Nc1ccc(Nc2cccnc2)c(Br)c1 | 18* | 4 | / | -3 | / | 16 | 16
CCOC(=O)Cn1cc(CN2CCS(=O)(=O)N(Cc3ccc(C)cc3)C(C(=O)OC)C2)nn1 (centres undefined) | -4 | -1 | / | / | / | 5 | /
COc1cc(/C=C2/SC(=S)N(CC(=O)Nc3nc4ccccc4s3)C2=O)cc(OC)c1OC | -69 | 5 | -40 | 1 | -50 | -11 | /
Cc1nonc1C(=O)N/N=C/c1ccc(O)c(O)c1 | 9 | 4 | 1 | 7 | 23 | 13 | /
O=c1[nH][nH]c(=S)n1C1CCCCC1 | / | / | -3 | / | / | / | /
O=C1NC(=Nc2ccccc2)S/C1=C\C=C\c1ccco1 | 24* | 21 | -18 | 9 | 18 | 21 | 1
Cc1cc(NC(=O)CSc2nc3[nH]c(=O)cc(O)c3s2)ccc1Br | -16 | 8 | / | -4 | -24 | 10 | /
CC1=C[C@]2(C[N+](Cc3ccccc3)=C(N)N2)n2c(=O)n(-c3ccccc3)c(=O)n2C1 | 2 | 1 | / | / | / | 3 | /
COc1ccc(CN2CCN(Cc3ccccc3F)CC2)c(OC)c1 | 17* | 6 | 2 | -3 | -8 | 7 | -5
COc1ccc(S(=O)(=O)N(C)C[C@@H]2Oc3c(NC(=O)Nc4ccccc4)cccc3C(=O)N([C@@H](C)CO)C[C@H]2C)cc1 | -7 | -3 | / | / | / | -13 | /
O=C(c1ccc(C#Cc2ccccc2)cc1)N1CCC(O)CC1 | 0 | 4 | / | / | / | -3 | /
O=C(CCl)N1c2ccccc2SCC1c1ccccc1 (centres undefined) | 19* | -1 | 4 | 1 | -2 | -1 | 3
O=C(O)c1cccc2c1C(=O)c1ccccc1-2 | -3 | -3 | 4 | 1 | 1 | -1 | /
CN(C)c1ccc(C(=O)NCCc2ccccc2-c2ccccc2CCC(=O)NCc2ccccc2)cc1 | -2 | -1 | / | / | / | -4 | /
Cc1ccc(/C=N\NC(=O)/C(=C\Nc2nccc(C)n2)NC(=O)c2ccccc2)cc1 | 18* | -1 | -3 | 3 | -7 | 10 | 7
COc1ccccc1NCC(=O)N/N=C/c1c(O)ccc2ccccc12 | 18* | 8 | -4 | -1 | 27 | 17 | 0
Nc1nc2c(ncn2[C@@H]2O[C@H](C(=O)N[C@H](Cc3ccccc3)C(=O)NCc3ccc4c(c3)OCO4)[C@@H](O)[C@H]2O)c(=O)[nH]1 | 4 | 8 | / | 1 | / | 2 | /
CCC1C(=O)N=C(SCC(=O)Nc2ccccc2)NC1=O (centres undefined) | 3 | -1 | 9 | 6 | -3 | 0 | /
COc1ccc(OC)c([N+](=O)[O-])c1C(N)=O | 33* | 8 | -7 | 4 | 2 | 2 | 2
COC(=O)CCC(=O)OC1(C)C(=O)C=C2C=C(c3ccsc3)OC=C2C1=O (centres undefined) | / | / | -14 | / | 30 | / | /

Assay outcomes: PubChem BioAssay, The Scripps Research Institute Molecular Screening Center
